Results as given in ChEMBL document CHEMBL3272137, “Narcotic antagonists. Synthesis and evaluation of some subsituted 1,2,3,4,5,6-hexahydro-1,4:2,6-dimethano-3-benzazocines” (J Med Chem, 1977).
Calls of active or inactive are those of the source. No cut-off for these calls is given here.

Columns and labels:
Mus musculus [1] = experiment: Narcotic antagonist activity in mouse assessed as inhibition of oxymorphone-induced straub tail response at 40 mg/kg, sc; assay type: functional, organism-based; parameters: dose 40 mg/kg
Summary of the method: (§1)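 Given subcutaneously as salts in aqueous solution, with dose expressed as free base.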

Mus musculus [2] = experiment: Toxicity in mouse assessed as convulsion at 40 mg/kg, sc; assay type: organism-based; parameters: dose 40 mg/kg, route subcutaneous; details: in vivo; summary of the method: as §1
Mus musculus [3] = experiment: Toxicity in mouse assessed as convulsion at 80 mg/kg, sc; assay type: organism-based; parameters: dose 80 mg/kg, route subcutaneous; details: in vivo; summary of the method: as §1
Mus musculus [4] = experiment: Analgesic activity in sc dosed mouse assessed as inhibition of phenylquinone-induced writhing; assay type: functional
Summary of the method: (§2)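 Given subcutaneously as salts in aqueous solution, with doses expressed as free base. ED50 was derived by probit analysis of dose-response data using at least three dose levels and at least six animals per dose level.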

Rattus norvegicus = experiment: Narcotic antagonist activity in sc dosed rat assessed as inhibition of morphine-induced analgesic activity by tail flick test; assay type: functional; summary of the method: as §2
Mus musculus [5] = experiment: Toxicity in mouse assessed as depression at 40 mg/kg, sc; assay type: organism-based; parameters: dose 40 mg/kg, route subcutaneous; details: in vivo; summary of the method: as §1
Mus musculus [6] = experiment: Analgesic activity in mouse assessed as inhibition of phenylquinone-induced writhing at 40 mg/kg, sc; assay type: functional, organism-based; parameters: dose 40 mg/kg; summary of the method: as §1
Mus musculus [7] = experiment: Narcotic antagonist activity in sc dosed mouse assessed as inhibition of oxymorphone-induced straub tail response; assay type: functional; summary of the method: as §2
Mus musculus [8] = experiment: Narcotic antagonist activity in sc dosed mouse assessed as inhibition of oxymorphone-induced narcosis; assay type: functional; summary of the method: as §2
Mus musculus [9] = experiment: Toxicity in mouse assessed as tremor at 40 mg/kg, sc; assay type: organism-based; parameters: dose 40 mg/kg, route subcutaneous; details: in vivo; summary of the method: as §1

| Compound | inhibition (Mus musculus [1]) | Activity (Mus musculus [2]) | Activity (Mus musculus [3]) | ED50 (Mus musculus [4]) [mg/kg] | ED50 (Rattus norvegicus) [mg/kg] | Activity (Mus musculus [5]) | inhibition (Mus musculus [6]) | ED50 (Mus musculus [7]) [mg/kg] | ED50 (Mus musculus [8]) [mg/kg] | Activity (Mus musculus [9]) |
| --- | --- | --- | --- | --- | --- | --- | --- | --- | --- | --- |
| CCC12CC3CC(c4ccc(O)cc41)C(C2)N3 (stereo unspecified) | inactive | Toxic | Toxic | 12.9 |  |  |  |  |  |  |
| CCC12CC3CC(c4ccc(O)cc41)C(C2)N3CCC1CC1 (stereo unspecified) |  |  | Toxic |  | > 20 | Toxic | Active | > 20 |  |  |
| CC12CC3CC(c4ccc(O)cc41)C(C2)N3CC1CCC1 (stereo unspecified) | inactive |  | Toxic |  |  |  | inactive |  |  |  |
| CCC12CC3CC(c4ccc(O)cc41)C(C2)N3CC1CCC1 (stereo unspecified) |  | Toxic | Toxic |  | 10 |  | inactive | 15 | 5 |  |
| C=CCN1C2CC3c4ccc(O)cc4C(CC)(C2)CC31 (stereo unspecified) |  |  | Toxic | 20 | 3.3 |  |  | 8 | 1 | Toxic |
| C=CCN1CC[C@]23c4c5ccc(O)c4O[C@H]2[C@@H](O)C=C[C@H]3[C@H]1C5 [NALORPHINE] |  |  |  | 0.77 | 0.38 |  |  |  | 0.58 |  |
| CCC12CC3CC(c4ccc(O)cc41)C(C2)N3CC1CC1 (stereo unspecified) |  |  | Toxic |  | 0.44 |  | Active | 2.24 | 0.32 |  |
| CN1CC[C@]23c4c5ccc(O)c4O[C@H]2[C@@H](O)C=C[C@H]3[C@H]1C5 [MORPHINE] |  |  |  | 0.26 |  |  |  |  |  |  |
| CN1C2CC3c4ccc(O)cc4C(C)(C2)CC31 (stereo unspecified) | inactive |  | Toxic | 31.8 |  |  |  |  |  |  |
| CC(C)=CCN1CC[C@]2(C)c3cc(O)ccc3C[C@H]1[C@H]2C [(+)-PENTAZOCINE] |  |  |  | 3.7 |  |  |  | 12 | 10.1 |  |
| CC12CC3CC(c4ccc(O)cc41)C(C2)N3CCC1CC1 (stereo unspecified) | inactive |  | Toxic |  |  |  | inactive |  |  |  |
| CC12CC3CC(c4ccc(O)cc41)C(C2)N3 (stereo unspecified) |  |  | Toxic |  |  |  |  |  |  |  |
| CC12CC3CC(c4ccc(O)cc41)C(C2)N3CC1CC1 (stereo unspecified) |  |  | Toxic |  | 0.64 |  | Active | 0.96 | 0.63 |  |
| CCC12CC3CC(c4ccc(O)cc41)C(C2)N3C (stereo unspecified) | inactive |  | Toxic | 24.3 |  |  |  |  |  |  |
